Reference: ChEMBL document CHEMBL1152496, “N-Terminal 2,3-diaminopropionic acid (Dap) peptides as efficient methylglyoxal scavengers to inhibit advanced glycation endproduct (AGE) formation” (Bioorg Med Chem, 2009)
Where a SMILES comes first, the peptide text is derived from it. [ ]: non-standard residue; d: D form. Dap = NC[C@H](N)C(=O)O

Columns and labels:
[1] = Inhibition of alpha-dicarbonyls-induced advanced glycation end product formation assessed as protection against 100 eq. MG-induced insulin degradation at 3.75 mM after 24 hrs by RP-HPLC; design: scale not given: the % may be the effect or the level left; details: 3750 µM
[2] = Cytotoxicity in human EAhy926 cells assessed as viable cells at 1 mM after 48 hrs by MTT assay
[3] = Cytoprotective activity against MG-induced cytotoxicity in human EAhy926 cells assessed as viable cells at 1 mM after 48 hrs by MTT assay; details: EA.hy 926
[4] = Inhibition of alpha-dicarbonyls-induced advanced glycation end product formation assessed as protection against MG-induced loss of bovine pancreatic RNaseA enzyme activity after 48 hrs […]; type: physicochemical; design: concentration or dose not given beside the values; details: cattle
In short: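 RNase A was pre-incubated with equimolar MG ± scavenger at 37 °C, pH 7.4. The glycated enzyme (10 µg/mL) was added to a methylene blue–yeast RNA solution (600 µg/mL RNA working concentration), and remaining activity was compared with control.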

NCCC(N)C(=O)O (racemic)
Activity [1]: 40%

NC[C@H](N)C(=O)NCCC(=O)O
Activity [1]: 69%

NC[C@H](N)C(=O)N1CCC[C@H]1C(=O)O (H-[Dap]-Pro-OH)
Activity [1]: 77%

Cc1ncc(CO)c(CN)c1O [PYRIDOXAMINE]
Activity [1]: 14%
viability at 1000 µM [2]: 92%
viability at 1000 µM [3]: 32%

CC(C)(S)C(N)C(=O)O (racemic) [DL-PENICILLAMINE]
Activity [1]: 69%
viability at 1000 µM [2]: 86%
viability at 1000 µM [3]: 61%

CCCC[C@H](NC(=O)[C@@H](N)CN)C(=O)O
viability at 1000 µM [2]: 94%
viability at 1000 µM [3]: 74%

NC[C@H](N)C(=O)N[C@@H](Cc1ccccc1)C(=O)O
viability at 1000 µM [2]: 78%
viability at 1000 µM [3]: 67%

CN(C)C(=N)N=C(N)N [METFORMIN]
Activity [1]: 11%
viability at 1000 µM [2]: 84%
viability at 1000 µM [3]: 53%

CC(C)C[C@@H](NC(=O)[C@@H](N)CN)C(=O)O
viability at 1000 µM [2]: 87%
viability at 1000 µM [3]: 71%

CCCC[C@H](NC(=O)[C@H](N)CN)C(=O)O
Activity [1]: 91%

NCC(N)C(=O)O (configuration not stated)
Activity [1]: 98%
Activity [4]: 20%

N=C(N)NCCC[C@H](N)C(=O)O [ARGININE]
Activity [1]: 18%

NC[C@@H](N)C(=O)N[C@@H](Cc1ccc(C(F)(F)F)cc1)C(=O)O
Activity [1]: 74%

NCC(N)C(=O)O (single isomer, unassigned) [DIAMINOPROPANOIC ACID]
viability at 1000 µM [2]: 81%
viability at 1000 µM [3]: 67%

NCCCC[C@H](NC(=O)[C@H](N)CN)C(=O)O
viability at 1000 µM [2]: 81%
viability at 1000 µM [3]: 43%
